Test [1] can be described thus: inhibitors of TNFa-induced NFkB p65 translocation, primary screen, imaging, HUVEC, MLSMR starter and 10KST1 sets (AID 438;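 active = inhibition above 20% together with a positive visual image hit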;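 note: compound added about 3h40 before a 20 min TNFalpha stimulation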;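 for inhibition: signal is the nuclear over cytoplasmic p65 intensity ratio per well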). To be noted: HUVEC TNFa-induced p65 nuclear translocation; cell count: measured here: nuclei count (cytotoxicity indicator), at 2.08 µM; inhibition: at 2 µM, stronger effect = higher value, 0% TNFa-plus-vehicle, 100% no-TNFa wells.
The nature of test [2]: endothelial E-selectin expression blockers – imaging, HUVEC, immunofluorescence, MLSMR starter and 10KST1 sets, primary screen (AID 487;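 active = visually confirmed hit in the image check and inhibition above 20%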;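 for inhibition: signal is fraction of cell area covered by stained E-selectin grains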;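 for nuclei count: 100% = median nuclei count of all wells on the same plate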). To be noted: HUVEC TNFalpha-induced E-selectin immunofluorescence imaging, at 2 µM; inhibition: stronger effect = higher value; nuclei count: measured here: cell number, toxicity.
Test [3] can be described thus: Primary imaging screen for DUSP6 inhibitors that restore phospho-Erk in transfected HeLa cells, chemical complementation (AID 609;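 active = compounds giving at least 50% inhibition in the cell-based MKP-3 phosphatase rescue imaging test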;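 for inhibition: phospho-Erk level distribution per well compared with pooled transfected vehicle control wells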). To be noted: HeLa MKP-3 transfected, phospho-Erk imaging KS statistic, at 10 µM, cells stimulated with TPA for 15 min.
The target in test [4] is Dual specificity protein phosphatase 6 (Homo sapiens) (UniProt Q16828). Described as above. As to conditions: HeLa MKP-3 transfected, phospho-Erk imaging KS statistic; at 10 µM; stronger effect = higher value; cells stimulated with TPA for 15 min.
Chain of Dual specificity protein phosphatase 6 (Homo sapiens) (Q16828 whole entry, looked up): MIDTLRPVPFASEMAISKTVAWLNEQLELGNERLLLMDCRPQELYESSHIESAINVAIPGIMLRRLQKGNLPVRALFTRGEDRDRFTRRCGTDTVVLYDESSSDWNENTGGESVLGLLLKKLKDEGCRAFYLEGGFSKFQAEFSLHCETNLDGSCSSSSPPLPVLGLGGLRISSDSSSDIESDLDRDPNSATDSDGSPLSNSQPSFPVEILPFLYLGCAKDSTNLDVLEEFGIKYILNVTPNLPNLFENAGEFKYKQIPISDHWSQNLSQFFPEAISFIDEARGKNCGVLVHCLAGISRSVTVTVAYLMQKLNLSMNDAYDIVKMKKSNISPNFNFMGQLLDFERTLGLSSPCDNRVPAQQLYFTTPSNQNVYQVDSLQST
Test [5] deals with Voltage-gated potassium channel subunit beta-2 (Rattus norvegicus) (UniProt P62483). Put plainly: inhibitors of rat Kvbeta2 reductase activity – biochemical, NADPH fluorescence, primary screen (AID 622;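 active = fluorescence slope higher than the sample average by over 3 SD, cut at about -0.22 in these data, passing the limit was not always enough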;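 note: slope of raw intensity against log time taken from 70 to 1610 s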). As to conditions: recombinant KvBeta, 4-cyanobenzaldehyde reduction, at 10 µM, stronger effect = higher value.
Chain of Voltage-gated potassium channel subunit beta-2 (Rattus norvegicus) (P62483 whole entry, looked up): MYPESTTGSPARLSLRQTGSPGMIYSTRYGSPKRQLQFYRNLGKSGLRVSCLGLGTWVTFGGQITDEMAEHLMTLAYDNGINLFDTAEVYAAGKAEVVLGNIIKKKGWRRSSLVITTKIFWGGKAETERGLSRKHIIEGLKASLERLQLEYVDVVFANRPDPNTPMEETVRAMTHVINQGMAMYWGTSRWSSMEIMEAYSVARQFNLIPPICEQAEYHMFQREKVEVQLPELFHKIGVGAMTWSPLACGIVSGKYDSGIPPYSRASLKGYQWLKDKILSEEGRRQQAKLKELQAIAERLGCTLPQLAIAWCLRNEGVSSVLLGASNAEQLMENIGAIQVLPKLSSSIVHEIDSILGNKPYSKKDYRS
Test [6] shares this target. Description: enhancers of rat Kvbeta2 NADPH turnover – biochemical, NADPH fluorescence, primary screen (AID 623).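 Note: fluorescence intensity change per second fitted from 20 to 320 s.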 To be noted: Recombinant KvBeta, NADPH fluorescence decrease slope, 10 min; at 10 µM; stronger effect = lower value.
For test [7], the target named is Muscarinic acetylcholine receptor M4 (Homo sapiens) (UniProt P08173). Put plainly: M4-linked GIRK flux change, two-sided – cell-based, HEK293 M4/GIRK, thallium flux, BTC-AM, M4 allosteric agonist project, primary screen (AID 625;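 active = fluorescence slope after compound addition differing from the mean of all tested samples at 99.7% confidence, mostly higher but some lower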;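 note: thallium influx through GIRK channels coupled to M4 in HEK293 cells with BTC-AM dye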). To be noted: at 10 µM, actives lie on both sides. An outline of the steps: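 System: HEK293 cells with M4 receptor and GIRK channels | Incubation: Cells overnight at 37 °C, BTC-AM loading 1 h, reads 2 min total | Technique: Kinetic BTC-AM fluorescence sampled at 1 Hz, 10 s pre-addition baseline | Measure: Post-addition slope, 15–24 s, of baseline-normalized fluorescence | Control set: Carbachol positive, DMSO negative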
Chain of Muscarinic acetylcholine receptor M4 (Homo sapiens) (P08173 whole entry, looked up): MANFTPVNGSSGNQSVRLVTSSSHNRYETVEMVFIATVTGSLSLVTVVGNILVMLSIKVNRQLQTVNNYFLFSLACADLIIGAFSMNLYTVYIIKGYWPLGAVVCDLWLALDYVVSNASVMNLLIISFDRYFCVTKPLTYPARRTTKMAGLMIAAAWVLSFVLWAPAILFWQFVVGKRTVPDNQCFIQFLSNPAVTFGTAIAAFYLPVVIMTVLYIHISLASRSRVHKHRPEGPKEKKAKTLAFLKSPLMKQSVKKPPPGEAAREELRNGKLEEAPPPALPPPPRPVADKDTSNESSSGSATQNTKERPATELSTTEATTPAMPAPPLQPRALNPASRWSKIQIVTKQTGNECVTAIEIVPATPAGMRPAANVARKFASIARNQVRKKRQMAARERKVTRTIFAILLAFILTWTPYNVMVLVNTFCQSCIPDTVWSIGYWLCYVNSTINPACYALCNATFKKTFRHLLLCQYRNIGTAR

Test [8] in a line: inhibitors of larval lipid processing in zebrafish, primary screen, whole organism, PED6 fluorescence, gall bladder and intestine (AID 686;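 active = a full or partial loss of lipid-probe fluorescence in the fish gall bladder, intestine or both, judged by eye; inactive = no fluorescence loss, or compound toxic to the fish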;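 note: larvae 5 to 7 days old with five fish per well; signal comes from phospholipase A2 cleavage of quenched PED6 carried via bile; overnight exposure to compound and PED6 before scoring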). To be noted: Zebrafish larvae PED6 lipid processing, fluorescence scoring; screened at 20 µM (by protocol). An outline of the steps: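 Test system – live zebrafish larvae aged 5-7 days, whole organism · Buffer or medium – E3 fish medium · Reagent – quenched phospholipase substrate PED6, 100 nM final, ingested by larvae · Doses – 20 µM single dose · Incubation – overnight compound and PED6 incubation · Technique – visual fluorescence microscopy scoring of gall bladder, gut · Read-out basis – visual per-well fluorescence inhibition score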

Test [9] is described as follows: loss of swimming-algae plug formation – whole organism, Chlamydomonas reinhardtii, WT vs cilia-less mutant, absorbance, 96-well, primary screen (AID 463189;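 active = inhibition at or above 50% relative to wild type and mutant plate controls; inactive = inhibition below 50%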;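 note: 0% = wild type cc124 cells in DMSO and 100% = ciliumless bld1 mutant cells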). As to conditions: Chlamydomonas reinhardtii gravitaxis, OD600 absorbance, 2 days; at 10 µM; stronger effect = higher value.
[10] abbreviates: measured here: cell density z-score.
The mark [11] stands for this setting: measured here: nuclear c-Myc green intensity z-score.
Where [12] appears, read: measured here: nuclear pErk red intensity z-score, stronger effect = higher value.

The results in this text go back to PubChem BioAssay.

Activity calls are given as the source filed them.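 Rule for the calls, unless noted: active = NADPH fluorescence slope more negative than the mean of all samples by about 3 SD, 99.7% confidence; inactive = the rest.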

Broadly, the inhibition is the drop in the measured response relative to a control, in per cent. For `Cc1ccc(Oc2nc3c(c(=O)n(Cc4ccccc4F)c(=O)n3C)n2C)cc1`, the cell count in test [1] came to 749. Besides, the inhibition in test [1] was 2.1% (inactive); in [2] it was -74.9% (inactive); in test [4], 19.8% (inactive); in test [9], 11.6% (inactive). This compound also yielded a nuclei count in [2] of 156%. For the same compound, the z-score in [3] (setting [10]) is 0.256; in test [3] (setting [11]), -1.95; in test [3] (setting [12]) it was -0.363. The fluorescence slope is -0.508 (inactive) in test [5] and 0.00827 (inactive) in [7]. Moreover, the NADPH fluorescence slope in [6] was -3.8e-05 (inactive). The outcome in [8] was inactive.
In the case of `O=C(C1CCCCC1)N1CCCn2c1nc1ccccc12`, the cell count in test [1] is 466. Moreover, the inhibition was -4.2% (inactive) in [1], 40.4% (inactive) in test [2], -0.233% (inactive) in [4] and -20.3% (inactive) in [9]. Moreover, the nuclei count in [2] came out at 93.7%. Further, the figures for the z-score in test [3] (setting [10]), in test [3] (setting [11]) and in test [3] (setting [12]) were 0.0435, 0.0435 and -0.166, respectively. Besides, the fluorescence slope in test [5] was -0.481 (inactive); in [7] it was 0.00633 (inactive). Besides, the NADPH fluorescence slope in test [6] is -3.7e-05 (inactive). Besides, the compound was classed as inactive in [8].
For the compound `C=CCN=C(C)C1=C(O)CCC1=O`, in test [1], the cell count is 637. Moreover, the inhibition was 3.3% (inactive) in test [1], -33.6% (inactive) in [2], -2.09% (inactive) in test [4] and 11.3% (inactive) in test [9]. In test [2], the nuclei count stood at 116%. Further, the z-score in [3] (setting [10]) was -0.646; in test [3] (setting [11]), 0.913; in test [3] (setting [12]), -0.284. The fluorescence slope was -0.445 (inactive) in [5] and 0.0054 (inactive) in test [7]. In [6], the NADPH fluorescence slope was -6.8e-05 (inactive). For the same compound, in test [8], the compound was classed as inactive.
With `CCCCCOC(=O)C(C)c1c(C)[nH]c(=S)[nH]c1=O` (centres undefined), the cell count in test [1] was found to be 628. Further, the inhibition in test [1] was -1.4% (inactive); in [2], -25.9% (inactive); in test [4], 1.04% (inactive); in test [9] it was -3.91% (inactive). Also, the nuclei count in test [2] turned out to be 158%. Besides, the z-score in test [3] (setting [10]) was -0.614; in [3] (setting [11]) it was -0.028; in test [3] (setting [12]) it was 2.51. In addition, the fluorescence slope was -0.47 (inactive) in test [5] and 0.00582 (inactive) in test [7]. For the same compound, the NADPH fluorescence slope in [6] was -8.1e-05 (inactive). In addition, in test [8], the compound was classed as inactive.
For the compound `CN(CCNC(=O)c1ccc(/C=N/O)nc1)Cc1ccccc1`, in [1], the cell count came to 620. The inhibition in [1] was -9.1% (inactive); in test [2] it was -41% (inactive); in test [4], 1.63% (inactive); in [9], 1.08% (inactive). Besides, the nuclei count in [2] is 182%. In addition, the z-score in [3] (setting [10]) was -0.419; in test [3] (setting [11]), -0.398; in [3] (setting [12]), -0.0227. Moreover, the figures for the fluorescence slope in [5] and in [7] were -0.479 (inactive) and 0.00471 (inactive), respectively. Besides, the NADPH fluorescence slope in [6] is -5.2e-05 (inactive). For the same compound, the result in test [8] was inactive.
In the case of `COc1ccc(CN(C#N)c2nc(SC)nc(N(C)C)n2)cc1`, the cell count in test [1] is 720. The inhibition in [1] was -0.6% (inactive); in test [2] it was -41.4% (inactive); in [4], -3.95% (inactive); in test [9] it was -6.51% (inactive). The nuclei count in test [2] was found to be 137%. Further, the z-score in test [3] (setting [10]) worked out at 0.386; in test [3] (setting [11]) it was 1.03; in [3] (setting [12]) it was 0.357. Moreover, the values for the fluorescence slope in [5] and in test [7] were -0.451 (inactive) and 0.00509 (inactive), respectively. The NADPH fluorescence slope in test [6] was -4.7e-05 (inactive). Further, the compound was called inactive in [8].
For the compound `Cc1ccc(Cn2ncc3c(N4CCN(Cc5ccc(Cl)cc5)CC4)ncnc32)cc1`, the cell count in test [1] was determined as 549. Besides, the inhibition is 22.5% (active) in [1], -21.2% (inactive) in [2], 5.95% (inactive) in test [4] and 60.8% (active) in test [9]. The compound also registered a nuclei count in [2] of 134%. Moreover, the z-score in test [3] (setting [10]) was -0.467; in [3] (setting [11]) it was 0.343; in test [3] (setting [12]), 1.03. The fluorescence slope is -0.368 (inactive) in test [5] and 0.00938 (inactive) in [7]. Moreover, in test [6], the NADPH fluorescence slope was -6.6e-05 (inactive). Besides, the outcome in test [8] was inactive.
As to `CC(C)Cc1[nH]c(=O)c(C#N)c2c1COC(C)(C)C2`, in test [1], the cell count turned out to be 568. Besides, the inhibition in [1] was -11.1% (inactive); in test [2], -69.9% (inactive); in test [4], -13.3% (inactive); in [9], 23.1% (inactive). The compound further yielded a nuclei count in [2] of 141%. The z-score was 0.028 in test [3] (setting [10]), -0.951 in test [3] (setting [11]) and -0.389 in [3] (setting [12]). Moreover, the fluorescence slope was -0.43 (inactive) in test [5] and 0.00369 (inactive) in test [7]. In addition, the NADPH fluorescence slope in [6] is -5.3e-05 (inactive). The compound was called inactive in test [8].
With `O=c1cc(-c2ccco2)nc(-c2cccs2)o1`, in test [1], the cell count was determined as 667. The inhibition in test [1] is 5.6% (inactive); in [2], 7.4% (inactive); in test [4], 9.91% (inactive); in [9] it was 22.8% (inactive). In addition, in test [2], the nuclei count came out at 99.4%. Moreover, the z-score in [3] (setting [10]) is -0.166; in test [3] (setting [11]), -0.514; in [3] (setting [12]), -0.386. Besides, the figures for the fluorescence slope in test [5] and in test [7] were -0.561 (inactive) and 0.0053 (inactive), respectively. In [6], the NADPH fluorescence slope is -5.3e-05 (inactive). Also, the outcome in test [8] was inactive.
As for `Cc1ccc(C(=O)/C=C/Nc2ccccn2)cc1`, in test [1], the cell count was 361. The inhibition in [1] was -5.9% (inactive); in [2] it was -98.9% (inactive); in test [4], 15.4% (inactive); in test [9], 35.5% (inactive). Moreover, the nuclei count in [2] is 104%. The z-score was 0.761 in [3] (setting [10]), 0.782 in test [3] (setting [11]) and -1.14 in [3] (setting [12]). The fluorescence slope was -0.455 (inactive) in test [5] and 0.00424 (inactive) in test [7]. In addition, the NADPH fluorescence slope in test [6] is -3.3e-05 (inactive). In test [8], the outcome was inactive.
For the compound `COc1ccccc1NC(=O)c1c(C)cc(=O)oc1C`, the cell count in test [1] came out at 601. Besides, the inhibition in [1] was -14.3% (inactive); in test [2], 35.3% (inactive); in test [4] it was -4.59% (inactive); in [9], 17.9% (inactive). Besides, the nuclei count in test [2] came out at 145%. The figures for the z-score in [3] (setting [10]), in [3] (setting [11]) and in test [3] (setting [12]) were -0.227, -0.0987 and -0.0601, respectively. Besides, the results for the fluorescence slope in [5] and in [7] were -0.409 (inactive) and 0.00639 (inactive), respectively. The NADPH fluorescence slope in test [6] is -3e-05 (inactive). In addition, the result in test [8] was inactive.
Consider `O=C1c2ccccc2C(=O)N1c1ncccn1`, for which the cell count in [1] stood at 500. The inhibition in test [1] is -8.5% (inactive); in test [2], -89% (inactive); in test [4] it was 1.42% (inactive); in [9] it was 3.86% (inactive). This compound also showed a nuclei count in test [2] of 138%. Further, the figures for the z-score in test [3] (setting [10]), in [3] (setting [11]) and in test [3] (setting [12]) were -0.519, -0.638 and 0.031, respectively. Moreover, the results for the fluorescence slope in test [5] and in test [7] were -0.454 (inactive) and 0.00418 (inactive), respectively. In addition, the NADPH fluorescence slope in [6] was -0.000107 (inactive). The outcome in test [8] was inactive.
As for `CSc1nc2sc3c(c2c2nnnn12)CCC3`, the cell count in test [1] is 594. Also, the inhibition in [1] is -5.2% (inactive); in test [2], -73% (inactive); in test [4] it was 1.63% (inactive); in test [9] it was 17.9% (inactive). In test [2], this compound showed a nuclei count of 143%. In addition, the figures for the z-score in [3] (setting [10]), in [3] (setting [11]) and in test [3] (setting [12]) were -0.0727, 0.543 and 0.37, respectively. The fluorescence slope in test [5] is -0.441 (inactive); in [7], 0.00506 (inactive). In addition, the NADPH fluorescence slope in [6] is -0.000113 (inactive). Further, the call in test [8] was inactive.
